Common to all, as to settings: Gastric mucosa
Test [1] concerns Rattus norvegicus. As to the kind of experiment: Gastroprotective effect in […] assessed as inhibition of ethanol-induced gastric mucosal lesions at 5 mg/kg, po administered 1 hr prior to ethanol challenge relative to control. It is filed as functional. An outline of the steps: (§1)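 Male […] fasted 24-26 h with free access to water, conscious. Given agent orally at 5.0 mL/kg, suspended in 5% acacia or 0.5% CMC-Na. 1 h later, 99.5% ethanol 1.5 mL/rat by orogastric tube. After 1 h, stomach fixed with 1.5% formalin and opened. Lesion index is total lesion length (mm). Inhibition is versus vehicle controls, n = 4-6.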

The subject of test [2] is Rattus norvegicus. Description: Gastroprotective effect in […] assessed as inhibition of ethanol-induced gastric mucosal lesions at 75 mg/kg, po administered 1 hr prior to ethanol challenge relative to control. Format: functional. Put shortly: as §1
In test [3] the test system is Rattus norvegicus. As to the kind of experiment: Gastroprotective effect in […] assessed as inhibition of ethanol-induced gastric mucosal lesions at 150 mg/kg, po administered 1 hr prior to ethanol challenge relative to control. Format: functional. An outline of the steps:
as §1

The subject of test [4] is Rattus norvegicus. Description: Gastroprotective effect in […] assessed as inhibition of ethanol-induced gastric mucosal lesions at 300 mg/kg, po administered 1 hr prior to ethanol challenge relative to control. Format: functional. An outline of the steps:
as §1

Test [5] concerns Rattus norvegicus. As to the kind of experiment: Gastroprotective effect in […] assessed as inhibition of ethanol-induced gastric mucosal lesions at 10 mg/kg, po administered 1 hr prior to ethanol challenge relative to control. It is filed as functional. An outline of the steps:
as §1

The test system of test [6] is Rattus norvegicus. As to the kind of experiment: Gastroprotective effect in […] assessed as inhibition of ethanol-induced gastric mucosal lesions at 15 mg/kg, po administered 1 hr prior to ethanol challenge relative to control. Format: functional. Put shortly: as §1
Test [7] has as its system Rattus norvegicus. As to the kind of experiment: Gastroprotective effect in […] assessed as inhibition of ethanol-induced gastric mucosal lesions at 20 mg/kg, po administered 1 hr prior to ethanol challenge relative to control. Format: functional. An outline of the steps:
as §1

Test [8] deals with Rattus norvegicus. As to the kind of experiment: Gastroprotective effect in […] assessed as inhibition of ethanol-induced gastric mucosal lesions at 5 mg/kg, po administered 1 hr prior to ethanol challenge relative to control.

Where a name gives a salt, the structure may show the parent alone.

This is an account of results in ChEMBL document CHEMBL1157242, “Triterpene saponins with gastroprotective effects from tea seed (the seeds of Camellia sinensis)” (2006).

With `C/C=C(/C)C(=O)O[C@H]1CC(C)(C)CC2C3=CCC4[C@@]5(C)CC[C@H](O[C@@H]6O[C@H](C(=O)O)[C@@H](O)[C@H](O[C@@H]7OC[C@H](O)[C@H](O)[C@H]7O[C@@H]7OC[C@@H](O)[C@H](O)[C@H]7O)[C@H]6O[C@H]6O[C@H](CO)[C@H](O)[C@H](O)[C@H]6O)[C@@](C)(C=O)C5CC[C@@]4(C)[C@]3(C)C[C@@H](O)[C@]21CO` (stereo partly drawn) [ASSAMSAPONINS A], the inhibition in vivo at 5 mg/kg in the test on Rattus norvegicus [1] stood at 61%.

As for `C/C=C(/C)C(=O)O[C@H]1[C@H](OC(C)=O)[C@@]2(CO)C(CC1(C)C)C1=CCC3[C@@]4(C)CC[C@H](O[C@@H]5O[C@H](C(=O)O)[C@@H](O)[C@H](O[C@@H]6OC[C@H](O)[C@H](O)[C@H]6O[C@@H]6OC[C@@H](O)[C@H](O)[C@H]6O)[C@H]5O[C@H]5O[C@H](CO)[C@H](O)[C@H](O)[C@H]5O)[C@@](C)(CO)C4CC[C@@]3(C)[C@]1(C)C[C@H]2O` (stereo partly drawn) [ASSAMSAPONINS D], in the test on Rattus norvegicus [1], the inhibition in vivo at 5 mg/kg amounted to 47.9%.

As to `NC[C@H]1CC[C@H](C(=O)Oc2ccc(CCC(=O)O)cc2)CC1` [CETRAXATE HYDROCHLORIDE], in the test with Rattus norvegicus [2], the inhibition in vivo at 75 mg/kg came out at 41.2%. For the same compound, in the test on Rattus norvegicus [3], the inhibition in vivo at 150 mg/kg was found to be 65.6%. The inhibition in vivo at 300 mg/kg with Rattus norvegicus [4] came to 79.4%.

Regarding `COc1ccc2[nH]c([S+]([O-])Cc3ncc(C)c(OC)c3C)nc2c1` (stereo not drawn) [OMEPRAZOLE], in the test on Rattus norvegicus [5], the inhibition in vivo at 10 mg/kg came out at 43.1%. The inhibition in vivo at 15 mg/kg with Rattus norvegicus [6] came to 82%. The inhibition in vivo at 20 mg/kg in the test on Rattus norvegicus [7] stood at 89.4%.

Consider `C/C=C(/C)C(=O)O[C@H]1[C@H](O)[C@@]2(CO)C(CC1(C)C)C1=CCC3[C@@]4(C)CC[C@H](O[C@@H]5O[C@H](C(=O)O)[C@@H](O)[C@H](O[C@@H]6OC[C@H](O)[C@H](O)[C@H]6O[C@@H]6OC[C@@H](O)[C@H](O)[C@H]6O)[C@H]5O[C@H]5O[C@H](CO)[C@H](O)[C@H](O)[C@H]5O)[C@@](C)(CO)C4CC[C@@]3(C)[C@]1(C)C[C@H]2O` (stereo partly drawn) [THEASAPONINS A1], for which the inhibition in vivo at 5 mg/kg with Rattus norvegicus [1] was found to be 37%.

With `C/C=C(/C)C(=O)O[C@H]1[C@H](O)[C@@]2(COC(C)=O)C(CC1(C)C)C1=CCC3[C@@]4(C)CC[C@H](O[C@@H]5O[C@H](C(=O)O)[C@@H](O)[C@H](O[C@@H]6OC[C@H](O)[C@H](O)[C@H]6O[C@@H]6OC[C@@H](O)[C@H](O)[C@H]6O)[C@H]5O[C@H]5O[C@H](CO)[C@H](O)[C@H](O)[C@H]5O)[C@@](C)(CO)C4CC[C@@]3(C)[C@]1(C)C[C@H]2O` (stereo partly drawn) [THEASAPONINS A2], the inhibition in vivo at 5 mg/kg in the test with Rattus norvegicus [1] was found to be 54.7%.

In the case of `C/C=C(/C)C(=O)O[C@H]1[C@H](OC(C)=O)[C@@]2(CO)C(CC1(C)C)C1=CCC3[C@@]4(C)CC[C@H](O[C@@H]5O[C@H](C(=O)O)[C@@H](O)[C@H](O[C@@H]6OC[C@H](O)[C@H](O)[C@H]6O[C@@H]6OC[C@@H](O)[C@H](O)[C@H]6O)[C@H]5O[C@H]5O[C@H](CO)[C@H](O)[C@H](O)[C@H]5O)[C@@](C)(C=O)C4CC[C@@]3(C)[C@]1(C)C[C@H]2O` (stereo partly drawn) [THEASAPONINS E1], the inhibition in vivo at 5 mg/kg with Rattus norvegicus [8] worked out at 71.4%.

On to `C/C=C(/C)C(=O)O[C@H]1[C@H](O)[C@@]2(COC(C)=O)C(CC1(C)C)C1=CCC3[C@@]4(C)CC[C@H](O[C@@H]5O[C@H](C(=O)O)[C@@H](O)[C@H](O[C@@H]6OC[C@H](O)[C@H](O)[C@H]6O[C@@H]6OC[C@@H](O)[C@H](O)[C@H]6O)[C@H]5O[C@H]5O[C@H](CO)[C@H](O)[C@H](O)[C@H]5O)[C@@](C)(C=O)C4CC[C@@]3(C)[C@]1(C)C[C@H]2O` (stereo partly drawn) [THEASAPONINS E2], for which, in the test with Rattus norvegicus [8], the inhibition in vivo at 5 mg/kg is 77.6%.

As for `C/C=C(/C)C(=O)O[C@H]1[C@H](O)[C@@]2(COC(C)=O)C(CC1(C)C)C1=CCC3[C@@]4(C)CC[C@H](O[C@@H]5O[C@H](C(=O)O)[C@@H](O)[C@H](O[C@@H]6OC[C@H](O)[C@H](O)[C@H]6O[C@@H]6OC[C@@H](O)[C@H](O)[C@H]6O)[C@H]5O[C@H]5O[C@H](CO)[C@H](O)[C@H](O)[C@H]5O)[C@@](C)(C(=O)OC)C4CC[C@@]3(C)[C@]1(C)C[C@H]2O` (stereo partly drawn) [THEASAPONINS F3], the inhibition in vivo at 5 mg/kg in the test on Rattus norvegicus [1] was determined as 42.1%.

Broadly, the inhibition in vivo is the drop in the measured response relative to a control, in per cent.
